Measured values as given in ChEMBL document CHEMBL5230179, “Novel irreversible peptidic inhibitors of transglutaminase 2” (RSC Med Chem, 2023).
The source made the active and inactive calls. The calls are words filed in the database; no cut-off is given here.

Tests used:
[1] = target: T1, Protein-glutamine gamma-glutamyltransferase (Homo sapiens) (UniProt P21980); assay: Irreversible inhibition of recombinant human TG2 expressed in Escherichia coli BL21 assessed as ratio of Kinact/Ki using AL5 as substrate by continuous chromogenic assay
T1 sequence (whole entry): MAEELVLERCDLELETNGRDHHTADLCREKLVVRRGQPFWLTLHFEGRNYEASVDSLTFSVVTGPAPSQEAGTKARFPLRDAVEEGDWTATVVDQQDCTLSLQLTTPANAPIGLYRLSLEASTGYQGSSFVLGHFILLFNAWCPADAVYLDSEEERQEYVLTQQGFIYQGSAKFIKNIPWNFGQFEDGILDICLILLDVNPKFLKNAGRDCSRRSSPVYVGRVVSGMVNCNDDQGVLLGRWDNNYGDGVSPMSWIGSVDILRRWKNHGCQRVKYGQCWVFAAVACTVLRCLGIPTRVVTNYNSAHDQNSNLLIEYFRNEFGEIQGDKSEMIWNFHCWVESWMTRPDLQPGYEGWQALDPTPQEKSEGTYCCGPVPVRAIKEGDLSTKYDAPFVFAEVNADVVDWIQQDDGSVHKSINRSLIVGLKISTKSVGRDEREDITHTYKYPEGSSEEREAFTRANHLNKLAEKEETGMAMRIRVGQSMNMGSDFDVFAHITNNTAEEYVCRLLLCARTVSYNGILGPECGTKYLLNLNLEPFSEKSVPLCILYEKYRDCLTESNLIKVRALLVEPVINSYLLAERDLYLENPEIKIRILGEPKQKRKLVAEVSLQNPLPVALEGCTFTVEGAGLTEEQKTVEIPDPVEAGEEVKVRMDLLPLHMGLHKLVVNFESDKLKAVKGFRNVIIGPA
Method in brief: (§1)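 Human TG2 expressed and purified from E. coli BL21; AL5 (Cbz-Glu(γ-p-nitrophenyl ester)-Gly-OH) hydrolysis read at 405 nm for 20 min at 25 °C under Kitz–Wilson conditions; final 100 µM AL5, 50 mM MOPS pH 6.9, 7.5 mM CaCl2, 5 mU/mL TG2, <5% DMSO; ≥4 inhibitor levels; rate constants fitted by saturation model against [I]/α (α = 1 + [S]/KM) for kinact and KI.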

[2] = target: T2, Protein-glutamine gamma-glutamyltransferase (Homo sapiens, UniProt P21980); assay: Irreversible inhibition of recombinant human TG2 expressed in Escherichia coli BL21 assessed as inhibition constant using AL5 as substrate by continuous chromogenic assay; method in brief: as §1
T2 sequence (P21980 whole entry): T1 sequence (whole entry)

[3] = target: T1, Protein-glutamine gamma-glutamyltransferase (Homo sapiens); assay: Irreversible inhibition of recombinant human TG2 expressed in Escherichia coli BL21 assessed as Kinact using AL5 as substrate by continuous chromogenic assay; method in brief: as §1
[4] = target: T1, Protein-glutamine gamma-glutamyltransferase (Homo sapiens); assay: Irreversible inhibition of recombinant human TG2 expressed in Escherichia coli BL21 assessed as ratio of Kinact/Ki using AL5 as substrate by linear regression analysis
Method in brief: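 Same TG2/AL5 continuous 405 nm assay (100 µM AL5, 5 mU/mL TG2, 50 mM MOPS, 7.5 mM CaCl2, 25 °C, 20 min); where saturation was not reached, rate constants of the lowest 3 inhibitor concentrations fitted by linear regression, slope taken as kinact/KI.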

[5] = test system: SCC-13; assay: Antiproliferative activity against human SCC-13 cells assessed as dose-dependent inhibition at 25 to 100 uM incubated for 48 hrs by Coulter cell counter analysis; type: functional, cell-based; details: dose 25-100 µM
[6] = Apparent permeability from apical to basolateral side in MDCK-MDR1 cells; type: ADME, cell-based, Canis lupus familiaris; details: dog
[7] = test system: SCC-13; assay: Inhibition of cell invasion in human SCC-13 cells at 10 to 50 uM measured over 20 hrs by DAPI staining based fluorescence microscopic analysis; type: functional; details: dose 10-50 µM
Method in brief: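 Matrigel-coated inserts (8-µm pores); 20,000 SCC-13 cells seeded in upper chamber in growth medium with 1% FCS, lower chamber 10% FCS; invasion followed over 0–20 h; membrane fixed in 4% paraformaldehyde, nuclei DAPI-stained, cells on lower surface counted by fluorescence microscopy.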

[8] = Lipophilicity, logP of the compound; type: physicochemical; details: octanol/water
[9] = Apparent permeability from basolateral to apical side in MDCK-MDR1 cells; type: ADME, cell-based, Canis lupus familiaris; details: dog
[10] = test system: MDR1; assay: Efflux ratio of apparent permeability in MDCK-MDR1 cells; type: ADME, cell-based, Canis lupus familiaris; details: dog

Structure (SMILES) | Ratio [1] | Ki [2] [µM] | Kinact [3] [min⁻¹] | other results
C=CC(=O)NCCCC[C@H](NC(=O)Cc1ccccc1Br)C(=O)N1CCN(C(=O)[C@@H](C)NC(=O)c2cccc3ccccc23)CC1 | 209 10^3/M/min |  |  | 
C=CC(=O)NCCCC[C@H](NC(=O)OCc1ccccc1)C(=O)N1CCN(C(=O)[C@H](C)NC(=O)c2cccc3ccccc23)CC1 | 610 10^3/M/min | 2.3 | 1.4 | 
C=CC(=O)NCCCC[C@H](NC(=O)OCc1ccccc1)C(=O)N1CCN(C(=O)[C@@H](NC(=O)c2cccc3ccccc23)C(C)C)CC1 | 272 10^3/M/min | 2.9 | 0.79 | 
C=CC(=O)NCCCC[C@H](NC(=O)Cc1ccccc1Cl)C(=O)N1CCN(C(=O)[C@H](Cc2ccccc2)NC(=O)c2cccc3ccccc23)CC1 | 155 10^3/M/min | 1.6 | 0.25 | 
C=CC(=O)NCCCC[C@H](NC(=O)Cc1ccc(F)cc1F)C(=O)N1CCN(C(=O)[C@H](C)NC(=O)c2cccc3ccccc23)CC1 | 225 10^3/M/min | 5.1 | 1.16 | 
C=CC(=O)NCCCC[C@H](NC(=O)OCc1ccccc1)C(=O)N[C@H](C(=O)N1CCN(C(=O)c2cccc3ccccc23)CC1)C(C)C | 56 10^3/M/min | 5.1 | 0.29 | 
C=CC(=O)NCCCC[C@H](NC(=O)OCc1ccccc1)C(=O)N1CCN(C(=O)[C@H](CC(C)C)NC(=O)c2cccc3ccccc23)CC1 | 240 10^3/M/min | 12.8 | 3.1 | 
C=CC(=O)NCCCC[C@H](NC(=O)Cc1ccccc1C)C(=O)N1CCN(C(=O)[C@@H](Cc2ccccc2)NC(=O)c2cccc3ccccc23)CC1 |  |  |  | Ratio [4]: 238 10^3/M/min
C=CC(=O)NCCCC[C@H](NC(=O)OCc1ccccc1)C(=O)N1CCN(C(=O)[C@@H](Cc2ccccc2)NC(=O)c2cccc3ccccc23)CC1 | 760 10^3/M/min | 1 | 0.8 | Activity [5]: inactive; Papp A→B [6]: 0.06 ×10⁻⁶ cm/s; inhibition [7]: Active; logP [8]: 2.73; Papp B→A [9]: 5.46 ×10⁻⁶ cm/s; efflux ratio [10]: 96.7
C=CC(=O)NCCCC[C@H](NC(=O)Cc1ccccc1C)C(=O)N1CCN(C(=O)[C@H](C)NC(=O)c2cccc3ccccc23)CC1 | 418 10^3/M/min | 9.5 | 3.95 | 
C=CC(=O)NCCCC[C@H](NC(=O)OCc1ccccc1)C(=O)N[C@@H](C(=O)N1CCN(C(=O)c2cccc3ccccc23)CC1)C(C)C | 65 10^3/M/min | 3.4 | 0.22 | 
C=CC(=O)NCCCC[C@H](NC(=O)OCc1ccccc1)C(=O)N1CCN(C(=O)[C@@H](NC(=O)c2cccc3ccccc23)C(C)CC)CC1 (some centres undefined) | 300 10^3/M/min | 8.1 | 2.4 | 
C=CC(=O)NCCCC[C@H](NC(=O)Cc1ccccc1Cl)C(=O)N1CCN(C(=O)[C@@H](C)NC(=O)c2cccc3ccccc23)CC1 |  |  |  | Ratio [4]: 170 10^3/M/min
C=CC(=O)NCCCC[C@H](NC(=O)Cc1ccccc1Br)C(=O)N1CCN(C(=O)[C@@H](Cc2ccccc2)NC(=O)c2cccc3ccccc23)CC1 |  |  |  | Ratio [4]: 132 10^3/M/min
C=CC(=O)NCCCC[C@H](NC(=O)OCc1ccccc1)C(=O)N1CCN(C(=O)[C@H](NC(=O)c2cccc3ccccc23)C(C)C)CC1 | 595 10^3/M/min | 1.3 | 0.75 | 
C=CC(=O)NCCCC[C@H](NC(=O)Cc1ccccc1C)C(=O)N1CCN(C(=O)[C@@H](C)NC(=O)c2cccc3ccccc23)CC1 | 374 10^3/M/min | 14.9 | 5.59 | 
C=CC(=O)NCCCC[C@H](NC(=O)Cc1ccccc1Cl)C(=O)N1CCN(C(=O)[C@@H](Cc2ccccc2)NC(=O)c2cccc3ccccc23)CC1 |  |  |  | Ratio [4]: 127 10^3/M/min
C=CC(=O)NCCCC[C@H](NC(=O)Cc1ccccc1F)C(=O)N1CCN(C(=O)[C@H](C)NC(=O)c2cccc3ccccc23)CC1 | 502 10^3/M/min | 3.3 | 1.68 | 
C=CC(=O)NCCCC[C@H](NC(=O)OCc1ccccc1)C(=O)N1CCN(C(=O)CNC(=O)c2cccc3ccccc23)CC1 | 513 10^3/M/min | 0.3 | 0.16 | Papp A→B [6]: 0.55 ×10⁻⁶ cm/s; logP [8]: 2.99; Papp B→A [9]: 8.43 ×10⁻⁶ cm/s; efflux ratio [10]: 15.5

The next lines start with results.

Ratio [1] | Ki [2] [µM] | Kinact [3] [min⁻¹] | Structure (SMILES) | other results
590 10^3/M/min | 1.3 | 0.75 | C=CC(=O)NCCCC[C@H](NC(=O)OCc1ccccc1)C(=O)N1CCN(C(=O)[C@@H](C)NC(=O)c2cccc3ccccc23)CC1 | 
330 10^3/M/min | 4.4 | 1.4 | C=CC(=O)NCCCC[C@H](NC(=O)OCc1ccccc1)C(=O)N1CCN(C(=O)[C@@H](CC(C)C)NC(=O)c2cccc3ccccc23)CC1 | 
171 10^3/M/min | 8.8 | 1.51 | C=CC(=O)NCCCC[C@H](NC(=O)Cc1ccccc1C)C(=O)N1CCN(C(=O)[C@H](Cc2ccccc2)NC(=O)c2cccc3ccccc23)CC1 | 
275 10^3/M/min | 9.8 | 2.69 | C=CC(=O)NCCCC[C@H](NC(=O)Cc1ccccc1Br)C(=O)N1CCN(C(=O)[C@H](C)NC(=O)c2cccc3ccccc23)CC1 | 
330 10^3/M/min | 2.3 | 0.77 | C=CC(=O)NCCCC[C@H](NC(=O)OCc1ccccc1)C(=O)NCC(=O)N1CCN(C(=O)c2cccc3ccccc23)CC1 | 
470 10^3/M/min | 2.1 | 0.99 | C=CC(=O)NCCCC[C@H](NC(=O)OCc1ccccc1)C(=O)N1CCN(C(=O)[C@H](Cc2ccccc2)NC(=O)c2cccc3ccccc23)CC1 | 
252 10^3/M/min | 6 | 1.52 | C=CC(=O)NCCCC[C@H](NC(=O)Cc1ccccc1OC)C(=O)N1CCN(C(=O)[C@H](C)NC(=O)c2cccc3ccccc23)CC1 | 
182 10^3/M/min | 1.3 | 0.24 | C=CC(=O)NCCCC[C@H](NC(=O)Cc1ccccc1Br)C(=O)N1CCN(C(=O)[C@H](Cc2ccccc2)NC(=O)c2cccc3ccccc23)CC1 | 
211 10^3/M/min | 9.3 | 1.97 | C=CC(=O)NCCCC[C@H](NC(=O)Cc1ccccc1Cl)C(=O)N1CCN(C(=O)[C@H](C)NC(=O)c2cccc3ccccc23)CC1 | 
